Only some compounds are listed: those with a hit (about 3.4% of all), similar ones and a draw of the others.
ANO1 block = blocks the mouse calcium-activated chloride channel TMEM16A; Q8BHY3; HEK293 TMEM16A/YFP iodide influx fluorescence, ionomycin; normalized B-score (activity score, 25-100; higher = stronger inhibition) at 10 µM; actives 1.2% (n = 310,000); AID 588511;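 active means ratio plate-corrected score three or more library SD toward inhibition, starting fluorescence score within five deviations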;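 further: score derived from kinetic fluorescence span divided by baseline fluorescence per well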
MIN6 prolif = induces beta-cell replication in MIN6 cells; AID 2380; actives 0.29% (n = 330,000); proliferation, % at 10 µM; MIN6 cells proliferation, ATPlite luminescence, 48 h; cells starved in 0.2% serum; 100% = growth in 10% serum;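 active means compounds whose signal lies at least 3.5 SD above the mean of all wells on their plate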
ANO1 activ = activates or potentiates the mouse TMEM16A chloride channel; Q8BHY3; HEK293 TMEM16A/YFP-H148Q/I152L, iodide quench fluorescence; stronger effect = lower value; B-score at 10 µM; actives 0.3% (n = 340,000);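 active means fluorescence-ratio B-score plate-corrected deviation score at least 3 library SD below zero, with starting fluorescence score within 5 deviations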;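 further: channel opened by trigger with iodide after compound preincubation; score built on the fluorescence ratio of max minus min over baseline; more negative score means more quench and so TMEM16A activation or potentiation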
m5-HT2A agonist = agonists of mouse serotonin 5-HT2A receptor (HTR2A) | P35363 | CHO-K1 mHTR2A beta-arrestin complementation, luminescence; percent of 30 µM serotonin response | activation, % at 7.6 µM | actives 0.66% (n = 360,000);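 active means activation above a run cutoff, the mean activation of all tested compounds plus 3 SD, cut at about 14% in these data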
MC4R antagonist = human MC4R antagonism in cAMP assay; MC4R-expressing cells, MTII-stimulated cAMP, LANCE TR-FRET; inhibition, % at 6.5 µM; actives 0.48% (n = 360,000);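 active means inhibition above its plate's cutoff, the mean of tested wells on that plate plus 3 SD, cut at about 29% in these data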
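Test system: U2OS cells stably expressing human melanocortin 4 receptor (MC4R); also added: Melanotan II challenge; compound: 6.5 µM single dose; timing: 30-min compound preincubation, 1-h Melanotan II challenge, 1-h detection, room temperature; signal: Eu-cAMP/anti-cAMP TR-FRET, emission 671 nm; repeats: one well per compound, no replicates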
MC4R barr agon = activates human MC4R beta-arrestin recruitment; U2OS MC4R beta-arrestin complementation, luminescence; percent of melanotan II response, DMSO zero; activation, % at 8.9 µM; AID 540308; actives 0.98% (n = 360,000);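 active means activation above a per-plate cutoff, the mean activation of sample wells on that plate plus 3 SD, cut at about 8% in these data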
MOR ag counter = activates human mu opioid receptor in HTR2A counterscreen | shares compounds with m5-HT2A agonist | U2OS OPRM1 beta-arrestin PathHunter, luminescence; DMSO 0%, DAMGO 9.3 µM 100% | activation, % at 9.3 µM | actives 5.3% (n = 2,300) | AID 624380;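 active means mean activation above the mean of DMSO-only wells plus 3 SD, cut at about 0.5% in these data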
Target sequence (P35372 whole entry, looked up): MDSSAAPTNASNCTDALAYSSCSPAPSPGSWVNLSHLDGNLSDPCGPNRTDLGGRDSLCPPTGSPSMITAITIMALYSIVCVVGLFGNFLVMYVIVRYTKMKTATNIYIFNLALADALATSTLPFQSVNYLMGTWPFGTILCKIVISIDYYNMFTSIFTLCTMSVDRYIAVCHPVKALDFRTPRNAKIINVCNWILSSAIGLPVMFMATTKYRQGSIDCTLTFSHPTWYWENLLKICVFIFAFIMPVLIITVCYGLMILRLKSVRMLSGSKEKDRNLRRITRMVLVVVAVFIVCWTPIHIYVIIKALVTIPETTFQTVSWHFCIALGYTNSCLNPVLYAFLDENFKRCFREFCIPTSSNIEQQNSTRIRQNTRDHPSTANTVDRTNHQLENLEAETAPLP
HTR2A ag conf = mouse HTR2A agonism confirmed. shares compounds with m5-HT2A agonist. CHO-K1 PathHunter beta-arrestin recruitment, luminescence; DMSO 0%, 30 µM serotonin 100%. activation, % at 7.6 µM. actives 19% (n = 2,300). AID 624381;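 active means mean activation across triplicates above the hit threshold derived in the original primary screen, cut at about 15% in these data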
A number is an active result; – = inactive; · = not tested or not shown.

SMILES	ANO1 block	MIN6 prolif	ANO1 activ	m5-HT2A agonist	MC4R antagonist	MC4R barr agon	MOR ag counter	HTR2A ag conf
C=CCc1ccc(OCC(O)CO)c(OC)c1 (centres undefined)	–	–	–	–	–	–	·	·
O=C(c1ccccc1)c1ccc2c(c1)OCCOCCOCCOCCO2	–	–	–	–	–	–	·	·
O=C(CCCN1C(=O)/C(=C\c2cccs2)SC1=S)Nc1ccc(C(=O)O)cc1	–	–	–	–	–	–	·	·
Cc1ccc(C(C(=O)NCc2ccccc2)N(C(=O)c2csnn2)C2CC2)cc1 (centres undefined)	–	–	–	18.9	–	–	–	–
CC(=O)N1Cc2ccccc2CC1C(=O)NCc1ccccc1F (centres undefined)	–	–	–	15.9	–	–	–	–
CCC(=O)N1CCc2cc(OC)c(OC)cc2C1COc1ccccc1OC (centres undefined)	·	·	–	–	–	–	·	·
CSc1nc(SCC(=O)NCc2ccco2)c2c3c(sc2n1)COC(C)(C)C3	–	–	–	19	–	–	–	–
Cc1[nH]n(-c2ccccc2)c(=O)c1N=Nc1ccccc1C(=O)O	–	–	–	18	–	–	–	–
O=C(NCCCO)C(=O)NCC1OCCCN1S(=O)(=O)c1cccs1 (centres undefined)	–	–	–	15.5	–	–	0.9	–
CN(CCOc1cccc2ccccc12)Cc1ccccc1	–	–	–	15	–	–	–	19
CC1ON=C(c2ccccn2)N(Cc2ccc(S(C)(=O)=O)cc2)C1=O (centres undefined)	·	·	·	–	–	–	·	·
CCOc1ccc(C(=O)NCC(=O)NNC(=O)C2COc3ccccc3O2)cc1OCC (centres undefined)	–	–	–	19.3	–	–	–	–
CC(C)(C)NC(=O)NC(=O)CN1C(=O)NC(c2ccccc2)(c2ccccc2)C1=O	–	–	–	–	–	–	·	·
C=CCN1C(=O)C(Cc2ccc(OC)cc2)S/C1=N/N=C/c1ccco1 (centres undefined)	–	–	–	–	–	–	·	·
CC(NCc1cccc(OCc2ccccc2)c1)C(O)c1ccccc1 (centres undefined)	–	–	–	–	–	–	·	·
COc1ccc(Cn2nnnc2CN(Cc2cc3cc(C)ccc3[nH]c2=O)C2CCCC2)cc1	–	–	–	–	–	–	·	·
CCC(C)NC(=O)C1CC(=O)N(CCc2ccc(F)cc2)C1 (centres undefined)	–	–	–	–	–	–	·	·
CCOC(=O)c1ccc(NC(=O)COc2ccc(-n3cnnn3)cc2)cc1	–	–	–	17	–	–	–	15
COC(=O)COc1ccc(S(=O)(=O)NCc2ccc3c(c2)OCO3)cc1C	–	–	–	–	–	–	·	·
O=C(NCCCN1CCN(c2ccccc2F)CC1)C1CC(=O)N(C2CCCC2)C1 (centres undefined)	–	–	–	16.6	–	–	–	38.8
CC(NC(=O)Cn1c(=O)oc2cc(S(=O)(=O)N3CCCC3)ccc21)c1ccccc1 (centres undefined)	–	–	–	18	–	–	–	–
CN1CCN(C(=O)/C(=C/c2ccc([N+](=O)[O-])cc2)NC(=O)c2ccccc2)CC1	–	–	–	–	–	–	·	·
Nc1nc(N2CCN(Cc3ccccc3)CC2)n[nH]1	–	–	–	39	–	–	–	110
O=Cc1ccc(OC(=O)c2cccnc2)cc1	–	–	–	15.4	–	–	–	–
COc1ccc(NC(=O)Nc2cccc3c2O[C@H](CN(C)C(=O)Nc2c(C)noc2C)[C@@H](C)CN([C@H](C)CO)C3=O)cc1	·	–	–	–	–	–	·	·
COc1cccc(C2C(C(=O)Nc3ccccc3)=C(C)N=c3s/c(=C/c4ccc(OCC(=O)O)cc4)c(=O)n32)c1 (centres undefined)	–	–	–	–	–	–	·	·
CCOC(=O)CSc1nnc(-c2ccccc2)o1	–	–	–	–	–	–	·	·
COc1nc(NC(C)C)nc(N(C#N)CN2C(=O)c3ccccc3S2(=O)=O)n1	–	–	–	–	–	–	·	·
O=S(=O)(c1cccc2cccnc12)N1CCOCC1	–	–	–	21	–	–	–	–

Bioassay records from PubChem BioAssay.
